pIC50: −log10 of the molar value. Values after ≈ are worked out from the molar mass of the structure shown. Active and inactive are the calls of the source. No cut-off for these calls is given here.
Columns and labels:
Staphylococcus aureus [1] = assay: Bactericidal activity against methicillin-resistant Staphylococcus aureus BW61 after 24 hrs by CFU counting assay; assay type: functional; details: BW61, 24 h
Outline: (§1)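 MBC (lowest concentration killing the pathogen) determined per CLSI specifications, with fosfomycin, ceftriaxone, ciprofloxacin and chloramphenicol run as reference drugs; S. aureus ATCC 29213 used as quality-control strain.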

Staphylococcus aureus [2] = assay: Antibacterial activity against Staphylococcus aureus ATCC 29213 after 24 hrs by broth microdilution method; assay type: functional; details: ATCC 29213, 24 h
Outline: (§2)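 MIC (lowest concentration preventing growth) determined per CLSI specifications, with fosfomycin, ceftriaxone, ciprofloxacin and chloramphenicol run as reference drugs; S. aureus ATCC 29213 used as quality-control strain.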

Bacillus cereus [3] = assay: Bactericidal activity against Bacillus cereus ATCC 11778 after 24 hrs by CFU counting assay; assay type: functional; details: ATCC 11778, 24 h; outline: as §1
Bacillus cereus [4] = assay: Antibacterial activity against Bacillus cereus ATCC 11778 after 24 hrs by broth microdilution method; assay type: functional; details: ATCC 11778, 24 h; outline: as §2
Escherichia coli [5] = assay: Antibacterial activity against ESBL-producing Escherichia coli BW55 after 24 hrs by broth microdilution method; assay type: functional; details: BW55, 24 h; outline: as §2
[6] = test system: Stenotrophomonas maltophilia; assay: Bactericidal activity against multidrug-resistant Stenotrophomonas maltophilia D457R after 24 hrs by CFU counting assay; assay type: functional; outline: as §1
[7] = test system: Stenotrophomonas maltophilia; assay: Antibacterial activity against multidrug-resistant Stenotrophomonas maltophilia D457R after 24 hrs by broth microdilution method; assay type: functional; outline: as §2
Staphylococcus aureus [8] = assay: Bactericidal activity against Staphylococcus aureus ATCC 29213 after 24 hrs by CFU counting assay; assay type: functional; details: ATCC 29213, 24 h; outline: as §1
[9] = test system: Acinetobacter haemolyticus; assay: Antibacterial activity against vancomycin-resistant Acinetobacter haemolyticus BW62 after 24 hrs by broth microdilution method; assay type: functional; details: BW62, 24 h; outline: as §2
[10] = test system: Acinetobacter haemolyticus; assay: Bactericidal activity against vancomycin-resistant Acinetobacter haemolyticus BW62 after 24 hrs by CFU counting assay; assay type: functional; details: BW62, 24 h; outline: as §1
Pseudomonas aeruginosa [11] = assay: Antibacterial activity against multidrug-resistant Pseudomonas aeruginosa PAO1 after 24 hrs by broth microdilution method; assay type: functional; details: PAO1, 24 h; outline: as §2
Pseudomonas aeruginosa [12] = assay: Bactericidal activity against multidrug-resistant Pseudomonas aeruginosa PAO1 after 24 hrs by CFU counting assay; assay type: functional; details: PAO1, 24 h; outline: as §1
Escherichia coli [13] = assay: Antibacterial activity against multidrug-resistant Escherichia coli BW54 after 24 hrs by broth microdilution method; assay type: functional; details: BW54, 24 h; outline: as §2
Escherichia coli [14] = assay: Bactericidal activity against ESBL-producing Escherichia coli BW55 after 24 hrs by CFU counting assay; assay type: functional; details: BW55, 24 h; outline: as §1
Escherichia coli [15] = assay: Bactericidal activity against multidrug-resistant Escherichia coli BW54 after 24 hrs by CFU counting assay; assay type: functional; details: BW54, 24 h; outline: as §1
Staphylococcus aureus [16] = assay: Antibacterial activity against methicillin-resistant Staphylococcus aureus BW61 after 24 hrs by broth microdilution method; assay type: functional; details: BW61, 24 h; outline: as §2
Human alphaherpesvirus 2 = assay: Antiviral activity against Herpes simplex virus 2 G; assay type: functional, organism-based; details: Human alphaherpesvirus 2, strain G
[17] = test system: Acinetobacter haemolyticus; assay: Antibacterial activity against vancomycin-resistant Acinetobacter haemolyticus BW62 at 10 ug by disc diffusion method; assay type: functional
Escherichia coli [18] = assay: Antibacterial activity against ESBL-producing Escherichia coli BW55 at 10 ug by disc diffusion method; assay type: functional
Pseudomonas aeruginosa [19] = assay: Antibacterial activity against multidrug-resistant Pseudomonas aeruginosa PAO1 at 10 ug by disc diffusion method; assay type: functional
Staphylococcus aureus [20] = assay: Antibacterial activity against Staphylococcus aureus ATCC 29213 at 10 ug by disc diffusion method; assay type: functional; details: for zone of inhibition at 10 µg/disc: read-out: IZ
Escherichia coli [21] = assay: Antibacterial activity against multidrug-resistant Escherichia coli BW54 at 10 ug by disc diffusion method; assay type: functional
Bacillus cereus [22] = assay: Antibacterial activity against Bacillus cereus ATCC 11778 at 10 ug by disc diffusion method; assay type: functional
[23] = test system: Stenotrophomonas maltophilia; assay: Antibacterial activity against multidrug-resistant Stenotrophomonas maltophilia D457R at 10 ug by disc diffusion method; assay type: functional

| Compound | MBC (Staphylococcus aureus [1]) [µg/mL] | MIC (Staphylococcus aureus [2]) [µg/mL] | MBC (Bacillus cereus [3]) [µg/mL] | MIC (Bacillus cereus [4]) [µg/mL] | MIC (Escherichia coli [5]) [µg/mL] | MBC [6] [µg/mL] | MIC [7] [µg/mL] | MBC (Staphylococcus aureus [8]) [µg/mL] | MIC [9] [µg/mL] | MBC [10] [µg/mL] | MIC (Pseudomonas aeruginosa [11]) [µg/mL] | MBC (Pseudomonas aeruginosa [12]) [µg/mL] | MIC (Escherichia coli [13]) [µg/mL] | MBC (Escherichia coli [14]) [µg/mL] | MBC (Escherichia coli [15]) [µg/mL] | MIC (Staphylococcus aureus [16]) [µg/mL] | Activity [17] | Activity (Escherichia coli [21]) | Activity (Bacillus cereus [22]) | Activity [23] | also measured |
| --- | --- | --- | --- | --- | --- | --- | --- | --- | --- | --- | --- | --- | --- | --- | --- | --- | --- | --- | --- | --- | --- |
| O=C(N[C@H](CO)[C@H](O)c1ccc([N+](=O)[O-])cc1)C(Cl)Cl [CHLORAMPHENICOL] | 128 (≈ 396 µM) | 8 (≈ 24.8 µM) | 64 (≈ 198 µM) | 0.5 (≈ 1.55 µM) | 8 (≈ 24.8 µM) | ≥ 256 | 128 (≈ 396 µM) | 64 (≈ 198 µM) | 128 (≈ 396 µM) | ≥ 256 | ≥ 256 | ≥ 256 | 128 (≈ 396 µM) | 128 (≈ 396 µM) | ≥ 256 | 16 (≈ 49.5 µM) |  |  |  |  |  |
| CO/N=C(\C(=O)N[C@@H]1C(=O)N2C(C(=O)O)=C(CSc3nc(=O)c(O)nn3C)CS[C@H]12)c1csc(N)n1 [CEFTRIAXONE] | 4 (≈ 7.21 µM) | 4 (≈ 7.21 µM) | 64 (≈ 115 µM) | 32 (≈ 57.7 µM) | 32 (≈ 57.7 µM) | 128 (≈ 231 µM) | 64 (≈ 115 µM) | 4 (≈ 7.21 µM) | 4 (≈ 7.21 µM) | 4 (≈ 7.21 µM) | 128 (≈ 231 µM) | 128 (≈ 231 µM) | ≤ 0.5 | 64 (≈ 115 µM) | 0.5 (≈ 0.902 µM) | 4 (≈ 7.21 µM) |  |  |  |  |  |
| C[C@@H]1O[C@@H]1P(=O)(O)O [FOSFOMYCIN] | 32 (≈ 232 µM) | 8 (≈ 57.9 µM) | 32 (≈ 232 µM) | 32 (≈ 232 µM) | 32 (≈ 232 µM) | 256 (≈ 1850 µM) | 256 (≈ 1850 µM) | 64 (≈ 464 µM) | 128 (≈ 927 µM) | 128 (≈ 927 µM) | 64 (≈ 464 µM) | 64 (≈ 464 µM) | 32 (≈ 232 µM) | 128 (≈ 927 µM) | 32 (≈ 232 µM) | 64 (≈ 464 µM) |  |  |  |  |  |
| Nc1ncnc2c1ncn2CCOCP(=O)(O)O [ADEFOVIR] |  |  |  |  |  |  |  |  |  |  |  |  |  |  |  |  |  |  |  |  | pIC50 (Human alphaherpesvirus 2): 4.11 |
| O=P(Oc1ccccc1)(Oc1ccccc1)[C@@]1(O)CCC[C@@H]1Cl (mixture of isomers) | ≥ 256 | 256 | 256 | 128 | 128 | 256 | 128 | ≥ 256 | 128 | 256 | 256 | 256 | 128 | 256 | 256 | 256 | inactive | inactive | inactive | inactive | Activity (Escherichia coli [18]): inactive; Activity (Pseudomonas aeruginosa [19]): inactive; zone of inhibition at 10 µg/disc (Staphylococcus aureus [20]): 8 mm |
| O=P(Oc1ccccc1)(Oc1ccccc1)[C@@]1(O)c2ccccc2C[C@@H]1Cl (mixture of isomers) | 256 | 256 | 256 | 128 | 128 | 256 | 128 | 256 | 128 | 256 | 128 | 256 | 128 | 256 | 256 | 256 | inactive | inactive | inactive | inactive | zone of inhibition at 10 µg/disc (Escherichia coli [18]; read-out: IZ): 8 mm; zone of inhibition at 10 µg/disc (Pseudomonas aeruginosa [19]; read-out: IZ): 9 mm; zone of inhibition at 10 µg/disc (Staphylococcus aureus [20]): 5 mm |
| O=C(O)c1cn(C2CC2)c2cc(N3CCNCC3)c(F)cc2c1=O [CIPROFLOXACIN] | 4 (≈ 12.1 µM) | 4 (≈ 12.1 µM) | 4 (≈ 12.1 µM) | 4 (≈ 12.1 µM) |  | 256 (≈ 773 µM) | 4 (≈ 12.1 µM) | 4 (≈ 12.1 µM) | 4 (≈ 12.1 µM) | 4 (≈ 12.1 µM) | 4 (≈ 12.1 µM) | 4 (≈ 12.1 µM) |  | 1 (≈ 3.02 µM) | 4 (≈ 12.1 µM) | 4 (≈ 12.1 µM) |  |  |  |  |  |
| CC1(C)COP(=O)([C@@](C)(O)CCl)OC1 |  |  |  |  |  |  |  |  |  |  |  |  |  |  |  |  | inactive | inactive | inactive | inactive | Activity (Escherichia coli [18]): inactive; Activity (Pseudomonas aeruginosa [19]): inactive; Activity (Staphylococcus aureus [20]): inactive |

Source: ChEMBL document CHEMBL3098034, “Synthesis and biological evaluation of α-hydroxyalkylphosphonates as new antimicrobial agents” (Bioorg Med Chem Lett, 2014)
